Test results taken from ChEMBL document CHEMBL4049441, “Transforming Sphingosine Kinase 1 Inhibitors into Dual and Sphingosine Kinase 2 Selective Inhibitors: Design, Synthesis, and in Vivo Activity” (J Med Chem, 2017).
Activity calls are given as the source filed them. The calls are words filed in the database; no cut-off is given here.

What was measured:
[1] = target: T1, Sphingosine kinase 2 (Homo sapiens) (UniProt Q9NRA0); experiment: Inhibition of recombinant human SPHK2 assessed as residual activity at 0.3 uM using sphingosine as substrate after 30 mins in presence of gamma-[32P]-ATP by liquid scintillation counting relative to control
T1 sequence (whole entry): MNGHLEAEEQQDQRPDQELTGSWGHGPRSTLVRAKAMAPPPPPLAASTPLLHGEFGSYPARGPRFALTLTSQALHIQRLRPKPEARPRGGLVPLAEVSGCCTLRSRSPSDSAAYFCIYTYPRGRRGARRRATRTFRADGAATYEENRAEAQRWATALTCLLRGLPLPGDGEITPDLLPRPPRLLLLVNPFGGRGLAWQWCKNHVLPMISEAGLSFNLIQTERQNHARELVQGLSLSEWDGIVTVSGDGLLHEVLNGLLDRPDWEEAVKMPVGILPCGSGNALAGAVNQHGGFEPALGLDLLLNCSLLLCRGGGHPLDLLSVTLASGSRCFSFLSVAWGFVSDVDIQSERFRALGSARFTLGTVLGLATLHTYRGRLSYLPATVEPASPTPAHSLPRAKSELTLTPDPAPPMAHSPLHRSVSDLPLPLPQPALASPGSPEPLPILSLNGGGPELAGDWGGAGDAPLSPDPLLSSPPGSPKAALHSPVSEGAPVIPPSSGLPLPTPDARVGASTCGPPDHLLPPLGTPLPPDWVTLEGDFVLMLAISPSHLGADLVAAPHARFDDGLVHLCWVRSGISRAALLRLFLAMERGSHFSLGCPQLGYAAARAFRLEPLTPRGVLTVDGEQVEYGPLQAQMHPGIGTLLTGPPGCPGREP
Summary of the method: (§1)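 Recombinant human SphK1 or SphK2 from cell lysate, briefly incubated with or without compound at 0.3 μM, sphingosine (5 μM for SphK1, 10 μM for SphK2) and 250 μM γ-[³²P]ATP. Radiolabelled S1P extracted, resolved by TLC and counted by scintillation. Activity reported as % of no-inhibitor control; triplicate.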

[2] = target: T2, Sphingosine kinase 2 (Homo sapiens, UniProt Q9NRA0); experiment: Inhibition of recombinant human SPHK2 at using sphingosine as substrate after 30 mins in presence of gamma-[32P]-ATP by liquid scintillation counting
T2 sequence (Q9NRA0 whole entry): T1 sequence (whole entry)

[3] = target: T1, Sphingosine kinase 2 (Homo sapiens); experiment: Inhibition of SPHK2 in human U937 cells assessed as decrease in S1P levels after 2 hrs by LC-MS/MS analysis; type: cell-based
Summary of the method: (§2)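 U937 human histiocytic lymphoma cells (express both SphK isotypes) incubated with compound for 2 h, pelleted, lysed; 2–3 × 10⁶ cells extracted in methanol:chloroform (3:1) with D7-S1P/D7-sphingosine internal standards, KOH hydrolysis, then S1P and sphingosine measured by LC-MS-MS. Expressed as pmol per 10⁶ cells; duplicate experiments; unpaired t test against control.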

[4] = target: T1, Sphingosine kinase 2 (Homo sapiens); experiment: Inhibition of SPHK2 in human U937 cells assessed as effect on sphingosine levels at 0.1 to 1 uM after 2 hrs by LC-MS/MS analysis; type: cell-based; summary of the method: as §2
[5] = target: T3, Sphingosine kinase 1 (Homo sapiens, UniProt Q9NYA1)
T3 sequence (Q9NYA1 whole entry): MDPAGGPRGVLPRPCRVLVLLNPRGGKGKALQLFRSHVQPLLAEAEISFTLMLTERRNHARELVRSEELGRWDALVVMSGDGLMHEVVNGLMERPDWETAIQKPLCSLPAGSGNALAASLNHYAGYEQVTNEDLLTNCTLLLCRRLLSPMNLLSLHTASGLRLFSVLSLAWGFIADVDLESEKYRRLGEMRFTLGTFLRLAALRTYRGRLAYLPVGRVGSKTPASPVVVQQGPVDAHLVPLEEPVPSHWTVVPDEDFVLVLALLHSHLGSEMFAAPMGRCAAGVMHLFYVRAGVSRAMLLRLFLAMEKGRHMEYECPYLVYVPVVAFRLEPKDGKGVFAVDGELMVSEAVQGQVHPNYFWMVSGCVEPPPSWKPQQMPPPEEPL

[6] = target: T1, Sphingosine kinase 2 (Homo sapiens); experiment: Inhibition of recombinant human SPHK2 using sphingosine as substrate up to 1 uM after 30 mins in presence of gamma-[32P]-ATP by liquid scintillation counting
[7] = target: T4, Sphingosine kinase 2 (Mus musculus, UniProt Q9JIA7); experiment: Inhibition of recombinant mouse SPHK2 using sphingosine as substrate in presence ATP
T4 sequence (Q9JIA7 whole entry): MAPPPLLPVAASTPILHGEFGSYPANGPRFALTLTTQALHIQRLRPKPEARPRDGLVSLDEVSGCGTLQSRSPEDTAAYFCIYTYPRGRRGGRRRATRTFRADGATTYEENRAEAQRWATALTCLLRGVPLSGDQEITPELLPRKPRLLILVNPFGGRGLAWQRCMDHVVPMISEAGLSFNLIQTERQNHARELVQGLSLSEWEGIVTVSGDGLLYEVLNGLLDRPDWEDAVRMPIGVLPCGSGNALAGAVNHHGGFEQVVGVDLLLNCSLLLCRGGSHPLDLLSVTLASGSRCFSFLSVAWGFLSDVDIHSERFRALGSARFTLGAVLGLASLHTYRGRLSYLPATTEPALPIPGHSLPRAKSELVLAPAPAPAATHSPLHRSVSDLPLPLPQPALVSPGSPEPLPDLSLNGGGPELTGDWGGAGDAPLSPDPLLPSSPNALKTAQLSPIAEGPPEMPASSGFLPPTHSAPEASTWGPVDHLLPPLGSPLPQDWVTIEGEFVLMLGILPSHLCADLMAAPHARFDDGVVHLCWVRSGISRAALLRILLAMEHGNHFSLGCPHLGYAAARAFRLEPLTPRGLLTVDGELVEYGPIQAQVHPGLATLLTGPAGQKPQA

[8] = target: T3, Sphingosine kinase 1; experiment: Inhibition of recombinant human SPHK1 using sphingosine as substrate in presence ATP; summary of the method: as §1
[9] = Selectivity ratio of Ki for recombinant human SPHK1 to Ki for recombinant mouse SPHK2
[10] = system: Mus musculus; experiment: In vivo inhibition of SPHK2 in C57BL/6J mouse assessed as increase in S1P levels at 10 mg/kg, ip after 2 to 6 hrs by LC-MS/MS analysis; type: functional, organism-based
Summary of the method: (§3)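 Single intraperitoneal dose of 10 mg/kg in C57BL6/j mice, groups of 3 to 4; vehicle controls received an equal volume of 2% hydroxypropyl-β-cyclodextrin. Blood was sampled at set time points over 24 h. Whole blood (10 μl) was extracted in methanol:chloroform (3:1) with D7-S1P and D7-sphingosine internal standards, base-hydrolysed with KOH, and S1P quantified by reverse-phase C18 LC-MS-MS.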

[11] = system: Mus musculus; experiment: In vivo inhibition of SPHK2 in C57BL/6J mouse assessed as increase in S1P levels at 10 mg/kg, ip after 24 hrs by LC-MS/MS analysis; type: functional, organism-based; summary of the method: as §3
[12] = target: T1, Sphingosine kinase 2 (Homo sapiens); experiment: Inhibition of SPHK2 in human U937 cells assessed as effect on sphingosine levels at 0.3 to 1 uM after 2 hrs by LC-MS/MS analysis; type: cell-based; summary of the method: as §2

SMILES | Activity [1] [%] | also measured
N=C(N)N1CCC[C@H]1Cc1nc(-c2ccc(Nc3nc(-c4cccc(F)c4)cs3)cc2)no1 | 45 | 
N=C(N)N1CCC[C@H]1Cc1nc(-c2ccc(Nc3nc(-c4ccc(OC(F)(F)F)cc4)cs3)cc2)no1 | 44 | Ki [2]: 250 nM
N=C(N)N1CCC[C@H]1Cc1nc(-c2ccc(Nc3nc(-c4ccc(-c5cccc(C(F)(F)F)c5)cc4)cs3)cc2)no1 | 85 | 
N=C(N)N1CCC[C@H]1Cc1nc(-c2ccc(Nc3nc(-c4ccc(Cl)cc4)cs3)cc2)no1 | 51 | 
N=C(N)N1CCC[C@H]1Cc1nc(-c2ccc(Nc3nc(-c4ccc(F)c(F)c4)cs3)cc2)no1 | 51 | 
COc1ccc(-c2csc(Nc3ccc(-c4noc(C[C@@H]5CCCN5C(=N)N)n4)cc3)n2)cc1Cl | 71 | 
N=C(N)N1CCC[C@H]1Cc1nc(-c2ccc(Nc3nc(-c4ccc(Br)cc4)cs3)cc2)no1 | 46 | 
N=C(N)N1CCC[C@H]1Cc1nc(-c2ccc(Nc3nc(-c4cc(C(F)(F)F)cc(C(F)(F)F)c4)cs3)cc2)no1 | 63 | 
COc1cccc(-c2csc(Nc3ccc(-c4noc(C[C@@H]5CCCN5C(=N)N)n4)cc3)n2)c1 | 100 | 
N=C(N)N1CCC[C@H]1Cc1nc(-c2ccc(Nc3nc(-c4ccc(F)cc4)cs3)cc2)no1 | 55 | 
N=C(N)N1CCC[C@H]1Cc1nc(-c2ccc(Nc3nc(-c4cccc(Cl)c4)cs3)cc2)no1 | 45 | 
N=C(N)N1CCC[C@H]1Cc1nc(-c2ccc(Nc3nc(-c4ccccc4F)cs3)cc2)no1 | 44 | 
CCCCCOc1ccc2cc(-c3noc([C@H]4[C@@H](O)CCN4C(=N)N)n3)ccc2c1 |  | Ki [5]: 730 nM
N=C(N)N1CCC[C@H]1Cc1nc(-c2ccc(Nc3nc(-c4ccccc4C(F)(F)F)cs3)cc2)no1 | 72 | 
COc1ccc(-c2csc(Nc3ccc(-c4noc(C[C@@H]5CCCN5C(=N)N)n4)cc3)n2)cc1 | 100 | 
COc1ccc(-c2csc(Nc3ccc(-c4noc(C[C@@H]5CCCN5C(=N)N)n4)cc3)n2)cc1OC | 100 | 
Cc1ccc(-c2csc(Nc3ccc(-c4noc(C[C@@H]5CCCN5C(=N)N)n4)cc3)n2)cc1C | 67 | 
N=C(N)N1CCC[C@H]1Cc1nc(-c2ccc(Nc3nc(-c4cc(F)cc(C(F)(F)F)c4)cs3)cc2)no1 | 30 | Ki [2]: 170 nM
N=C(N)N1CCC[C@H]1Cc1nc(-c2ccc(Nc3nc(-c4ccc(C(F)(F)F)cc4)cs3)cc2)no1 | 36 | Ki [2]: 390 nM
Cc1ccc(-c2csc(Nc3ccc(-c4noc(C[C@@H]5CCCN5C(=N)N)n4)cc3)n2)cc1 | 80 | 
N=C(N)N1CCC[C@H]1Cc1nc(-c2ccc(Nc3nc(-c4ccc(F)c(C(F)(F)F)c4)cs3)cc2)no1 | 33 | Ki [2]: 170 nM
N=C(N)N1CCC[C@H]1Cc1nc(-c2ccc(Nc3nc(-c4cccc(OC(F)(F)F)c4)cs3)cc2)no1 | 82 | 
N=C(N)N1CCC[C@H]1Cc1nc(-c2ccc(Nc3nc(-c4cc5ccccc5o4)cs3)cc2)no1 | 67 | 
CCCCCCCCc1ccc2cc(-c3noc(C4CCCN4C(=N)N)n3)ccc2c1 (single isomer, unassigned) |  | Ki [7]: 1300 nM; Ki [8]: 12000 nM; Ratio Ki [9]: 10
N=C(N)N1CCC[C@H]1Cc1nc(-c2ccc(Nc3nc(-c4ccc(-c5ccccc5)cc4)cs3)cc2)no1 | 27 | Ki [2]: 90 nM; inhibition [3]: Dose-dependent effect; inhibition [4]: Active; inhibition [10]: Active; inhibition [11]: inactive; inhibition [12]: Active

More lines, main results first:

Activity [1] [%] | SMILES | also measured
44 | N=C(N)N1CCC[C@H]1Cc1nc(-c2ccc(Nc3nc(-c4cccc(Br)c4)cs3)cc2)no1 | 
28 | N=C(N)N1CCC[C@H]1Cc1nc(-c2ccc(Nc3nc(-c4cccc(C(F)(F)F)c4)cs3)cc2)no1 | Ki [2]: 90 nM; inhibition [3]: Dose-dependent effect; inhibition [4]: Active
94 | N=C(N)N1CCC[C@H]1Cc1nc(-c2ccc(Nc3nc(-c4ccncc4)cs3)cc2)no1 | 
83 | N=C(N)N1CCC[C@H]1Cc1nc(-c2ccc(Nc3nc(-c4ccccc4)cs3)cc2)no1 | 
94 | N=C(N)N1CCC[C@H]1Cc1nc(-c2ccc(Nc3nc(-c4cccnc4)cs3)cc2)no1 | 
96 | N=C(N)N1CCC[C@H]1Cc1nc(-c2ccc(Nc3nc(-c4ccc(-c5ccc(C(F)(F)F)cc5)cc4)cs3)cc2)no1 | 
55 | N=C(N)N1CCC[C@H]1Cc1nc(-c2ccc(Oc3nc(-c4ccc(C(F)(F)F)cc4)cs3)cc2)no1 | 
43 | N=C(N)N1CCC[C@H]1Cc1nc(-c2ccc(Nc3nc(-c4cc(F)cc(F)c4)cs3)cc2)no1 | 
46 | N=C(N)N1CCC[C@H]1Cc1nc(-c2ccc(Nc3nc(-c4ccc(Cl)c(Cl)c4)cs3)cc2)no1 | 
100 | CN(c1ccc(-c2noc(C[C@@H]3CCCN3C(=N)N)n2)cc1)c1nc(-c2ccc(-c3ccccc3)cc2)cs1 | inhibition [6]: inactive
48 | N=C(N)N1CCC[C@H]1Cc1nc(-c2ccc(Nc3nc(-c4cc(C(F)(F)F)ccc4F)cs3)cc2)no1 | 
73 | N=C(N)N1CCC[C@H]1Cc1nc(-c2ccc(Nc3nc(-c4cccc(-c5ccccc5)c4)cs3)cc2)no1 | 
31 | N=C(N)N1CCC[C@H]1Cc1nc(-c2ccc(Nc3nc(-c4ccc(-c5ccc(F)cc5)cc4)cs3)cc2)no1 | 
